In brackets after ≈: the same amount, converted by molar mass.
What was measured:
Cytochrome P450 1A2 = target: T1, Cytochrome P450 1A2 (Homo sapiens, UniProt P05177); assay: Inhibition of human recombinant CYP1A2; type: ADME
T1 sequence (P05177 whole entry): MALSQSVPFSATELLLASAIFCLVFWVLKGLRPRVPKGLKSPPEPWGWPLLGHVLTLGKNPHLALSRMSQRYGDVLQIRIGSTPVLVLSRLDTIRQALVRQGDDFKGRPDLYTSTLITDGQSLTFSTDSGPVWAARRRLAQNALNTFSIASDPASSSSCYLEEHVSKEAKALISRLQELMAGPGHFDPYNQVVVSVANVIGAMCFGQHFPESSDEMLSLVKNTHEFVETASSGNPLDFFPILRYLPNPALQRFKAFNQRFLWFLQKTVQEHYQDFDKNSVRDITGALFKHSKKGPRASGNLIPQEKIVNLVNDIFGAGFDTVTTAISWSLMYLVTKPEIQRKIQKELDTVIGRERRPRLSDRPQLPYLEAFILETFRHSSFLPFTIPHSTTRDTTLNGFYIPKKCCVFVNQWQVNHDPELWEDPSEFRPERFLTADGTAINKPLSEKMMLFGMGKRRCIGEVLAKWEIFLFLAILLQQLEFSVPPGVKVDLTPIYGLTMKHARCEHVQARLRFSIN
How it was run: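 Human recombinant CYP1A2 with 3-cyano-7-ethoxycoumarin as probe substrate. Fluorescence read at Ex 410 nm / Em 460 nm. IC50 determined.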

[1] = target: Cytochrome P450 1A2 (Homo sapiens) (UniProt P05177); assay: Inhibition of human recombinant CYP1A2 by kinetic assay
[2] = Solubility of the compound; type: physicochemical
How it was run: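 Solubility measured by nephelometry.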

[3] = Metabolic stability in human liver S9 fraction assessed as compound remaining after 15 mins; type: ADME, subcellular; details: read-out: Activity
How it was run: (§1)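 Compound exposed for 15 min to hepatic S9 fraction, human or mouse according to the line. Read-out is percent of parent compound remaining.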

Albumin = Albumin (Homo sapiens, UniProt P02768); assay: Binding affinity to human serum albumin; type: ADME; details: isolated protein
Caco-2 = assay: Permeability across human Caco-2 cells assessed as compound transport per hr; type: ADME, cell-based
[4] = Metabolic stability in mouse liver S9 fraction assessed as compound remaining after 15 mins; type: ADME, subcellular; details: read-out: Activity; how it was run: as §1
[5] = Lipophilicity, log D at pH 7.4; type: physicochemical; details: buffer
Cytochrome P450 2C9 = Cytochrome P450 2C9 (Homo sapiens, UniProt P11712); assay: Inhibition of human recombinant CYP2C9; type: ADME
Cytochrome P450 2D6 = Cytochrome P450 2D6 (Homo sapiens, UniProt P10635); assay: Inhibition of human recombinant CYP2D6; type: ADME
Cytochrome P450 3A4 = Cytochrome P450 3A4 (Homo sapiens, UniProt P08684); assay: Inhibition of human recombinant CYP3A4; type: ADME
hERG (KCNH2) = hERG (KCNH2) (Homo sapiens, UniProt Q12809); assay: Inhibition of human ERG at 10 uM
Cytochrome P450 2C19 = Cytochrome P450 2C19 (Homo sapiens, UniProt P33261); assay: Inhibition of human recombinant CYP2C19; type: ADME
[6] = target: Voltage-gated inwardly rectifying potassium channel KCNH2 (Homo sapiens, UniProt Q12809); assay: Inhibition of human ERG
[7] = target: Cyclin-dependent kinase 9 (Homo sapiens) (UniProt P50750); assay: Inhibition of CDK9 at 10 uM
[8] = target: Cyclin-dependent kinase 4 (Homo sapiens) (UniProt P11802); assay: Inhibition of CDK4 at 10 uM
[9] = target: Glycogen synthase kinase-3 beta (Rattus norvegicus) (UniProt P18266); assay: Inhibition of GSK3-beta assessed as tau phosphorylation
[10] = target: Cyclin-dependent kinase 2 (Homo sapiens) (UniProt P24941); assay: Inhibition of CDK2 at 10 uM
[11] = target: Cyclin-dependent kinase 5 (Homo sapiens) (UniProt Q00535); assay: Inhibition of CDK5 at 10 uM

Sequence of Albumin (P02768 whole entry): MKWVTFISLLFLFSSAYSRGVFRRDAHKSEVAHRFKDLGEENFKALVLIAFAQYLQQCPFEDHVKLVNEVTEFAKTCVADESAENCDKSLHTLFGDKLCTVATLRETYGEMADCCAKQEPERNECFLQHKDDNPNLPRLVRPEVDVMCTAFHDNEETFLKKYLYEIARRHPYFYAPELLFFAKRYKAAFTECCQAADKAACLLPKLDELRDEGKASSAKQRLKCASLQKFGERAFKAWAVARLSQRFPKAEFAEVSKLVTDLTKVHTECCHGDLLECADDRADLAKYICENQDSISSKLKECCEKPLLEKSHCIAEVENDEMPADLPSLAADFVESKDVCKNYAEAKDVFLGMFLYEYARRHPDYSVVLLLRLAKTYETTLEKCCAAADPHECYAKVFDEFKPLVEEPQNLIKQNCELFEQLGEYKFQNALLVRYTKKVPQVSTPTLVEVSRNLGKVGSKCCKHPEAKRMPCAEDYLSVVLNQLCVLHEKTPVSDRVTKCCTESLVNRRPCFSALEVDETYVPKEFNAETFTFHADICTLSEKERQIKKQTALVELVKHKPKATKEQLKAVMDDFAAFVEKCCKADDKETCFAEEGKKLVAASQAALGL
Sequence of Cytochrome P450 3A4 (P08684 whole entry): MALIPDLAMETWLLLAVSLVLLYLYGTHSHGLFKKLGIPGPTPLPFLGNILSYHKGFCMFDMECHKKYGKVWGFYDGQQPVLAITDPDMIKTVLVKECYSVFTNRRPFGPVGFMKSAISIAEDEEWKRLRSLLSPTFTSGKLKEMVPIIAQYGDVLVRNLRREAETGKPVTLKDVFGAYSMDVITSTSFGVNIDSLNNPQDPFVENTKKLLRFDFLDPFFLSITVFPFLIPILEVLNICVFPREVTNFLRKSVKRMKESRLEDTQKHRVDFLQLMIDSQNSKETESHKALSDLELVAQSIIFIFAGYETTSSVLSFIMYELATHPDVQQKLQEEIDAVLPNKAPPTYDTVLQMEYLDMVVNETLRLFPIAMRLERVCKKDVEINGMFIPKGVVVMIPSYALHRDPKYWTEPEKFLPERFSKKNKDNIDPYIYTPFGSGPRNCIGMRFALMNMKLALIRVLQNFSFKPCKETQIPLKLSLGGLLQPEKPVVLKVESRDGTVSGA
Sequence of Cytochrome P450 2D6 (P10635 whole entry): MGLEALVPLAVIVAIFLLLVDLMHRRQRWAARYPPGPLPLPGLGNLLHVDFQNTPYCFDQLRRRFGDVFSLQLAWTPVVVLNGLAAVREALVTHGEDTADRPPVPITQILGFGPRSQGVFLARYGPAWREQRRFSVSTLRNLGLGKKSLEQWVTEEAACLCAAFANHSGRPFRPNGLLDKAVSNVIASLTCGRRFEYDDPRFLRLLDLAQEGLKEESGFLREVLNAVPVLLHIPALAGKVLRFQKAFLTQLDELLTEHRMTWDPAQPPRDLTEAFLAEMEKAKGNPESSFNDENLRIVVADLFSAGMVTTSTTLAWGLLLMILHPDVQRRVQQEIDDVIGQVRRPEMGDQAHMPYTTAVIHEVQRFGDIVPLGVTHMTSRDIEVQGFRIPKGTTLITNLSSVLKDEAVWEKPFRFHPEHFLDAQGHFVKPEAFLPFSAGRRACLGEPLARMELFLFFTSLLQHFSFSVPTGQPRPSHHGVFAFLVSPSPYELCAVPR
Sequence of Cytochrome P450 2C19 (P33261 whole entry): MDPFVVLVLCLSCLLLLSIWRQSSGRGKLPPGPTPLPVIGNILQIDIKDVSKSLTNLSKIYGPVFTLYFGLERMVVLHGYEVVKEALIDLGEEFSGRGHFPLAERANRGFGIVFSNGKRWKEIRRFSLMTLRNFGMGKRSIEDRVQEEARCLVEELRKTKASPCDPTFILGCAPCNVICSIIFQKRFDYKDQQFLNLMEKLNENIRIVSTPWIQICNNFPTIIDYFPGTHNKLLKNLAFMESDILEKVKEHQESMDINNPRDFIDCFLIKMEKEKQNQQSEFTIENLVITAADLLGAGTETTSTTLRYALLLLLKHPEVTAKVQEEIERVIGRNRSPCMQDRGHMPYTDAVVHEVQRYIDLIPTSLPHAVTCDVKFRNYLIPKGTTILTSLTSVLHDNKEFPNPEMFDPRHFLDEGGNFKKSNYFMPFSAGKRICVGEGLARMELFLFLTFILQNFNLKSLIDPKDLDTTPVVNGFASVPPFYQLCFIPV
Sequence of hERG (KCNH2) (Q12809 whole entry): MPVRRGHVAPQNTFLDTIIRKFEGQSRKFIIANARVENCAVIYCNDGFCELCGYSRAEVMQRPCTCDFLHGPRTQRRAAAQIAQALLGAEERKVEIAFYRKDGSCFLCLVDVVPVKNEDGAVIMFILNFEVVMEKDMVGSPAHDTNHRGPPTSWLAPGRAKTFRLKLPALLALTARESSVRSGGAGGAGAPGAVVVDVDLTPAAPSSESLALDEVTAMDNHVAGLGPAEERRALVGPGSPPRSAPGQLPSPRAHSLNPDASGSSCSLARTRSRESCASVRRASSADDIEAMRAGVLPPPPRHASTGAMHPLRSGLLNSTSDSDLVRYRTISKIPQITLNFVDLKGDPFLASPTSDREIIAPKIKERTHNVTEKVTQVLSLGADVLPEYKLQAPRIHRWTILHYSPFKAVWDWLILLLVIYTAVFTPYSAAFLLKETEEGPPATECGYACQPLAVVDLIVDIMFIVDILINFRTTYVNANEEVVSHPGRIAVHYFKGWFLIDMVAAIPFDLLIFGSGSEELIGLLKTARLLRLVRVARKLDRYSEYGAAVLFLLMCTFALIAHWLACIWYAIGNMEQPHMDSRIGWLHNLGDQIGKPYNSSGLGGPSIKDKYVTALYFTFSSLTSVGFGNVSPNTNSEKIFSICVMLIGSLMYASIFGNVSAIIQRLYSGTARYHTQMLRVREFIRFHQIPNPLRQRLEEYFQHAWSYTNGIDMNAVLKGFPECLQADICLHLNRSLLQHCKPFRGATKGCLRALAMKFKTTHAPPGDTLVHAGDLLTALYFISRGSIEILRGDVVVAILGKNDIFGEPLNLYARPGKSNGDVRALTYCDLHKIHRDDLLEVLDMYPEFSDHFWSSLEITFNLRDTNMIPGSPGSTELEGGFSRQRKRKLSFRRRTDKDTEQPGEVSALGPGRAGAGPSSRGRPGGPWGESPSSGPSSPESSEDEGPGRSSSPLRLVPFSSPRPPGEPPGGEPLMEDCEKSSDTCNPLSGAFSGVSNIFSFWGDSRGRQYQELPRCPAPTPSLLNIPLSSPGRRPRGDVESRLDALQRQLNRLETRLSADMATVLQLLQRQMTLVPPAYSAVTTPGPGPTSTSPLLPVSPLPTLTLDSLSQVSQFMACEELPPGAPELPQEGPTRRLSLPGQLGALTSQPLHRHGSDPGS
Sequence of Cytochrome P450 2C9 (P11712 whole entry): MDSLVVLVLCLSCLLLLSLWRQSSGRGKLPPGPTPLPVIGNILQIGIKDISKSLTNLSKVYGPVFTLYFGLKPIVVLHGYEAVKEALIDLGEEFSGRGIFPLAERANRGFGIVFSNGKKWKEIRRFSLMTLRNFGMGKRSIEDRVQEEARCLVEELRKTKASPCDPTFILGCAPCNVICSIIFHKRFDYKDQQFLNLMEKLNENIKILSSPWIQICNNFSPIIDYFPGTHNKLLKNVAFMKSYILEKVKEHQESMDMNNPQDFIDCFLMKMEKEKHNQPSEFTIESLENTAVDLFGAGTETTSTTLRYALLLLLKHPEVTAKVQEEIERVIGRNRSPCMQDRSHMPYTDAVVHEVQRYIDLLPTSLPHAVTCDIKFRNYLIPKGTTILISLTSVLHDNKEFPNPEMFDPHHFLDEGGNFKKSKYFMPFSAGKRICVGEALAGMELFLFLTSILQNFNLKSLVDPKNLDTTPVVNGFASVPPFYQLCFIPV
Sequence of Cyclin-dependent kinase 4 (Homo sapiens) (P11802 whole entry): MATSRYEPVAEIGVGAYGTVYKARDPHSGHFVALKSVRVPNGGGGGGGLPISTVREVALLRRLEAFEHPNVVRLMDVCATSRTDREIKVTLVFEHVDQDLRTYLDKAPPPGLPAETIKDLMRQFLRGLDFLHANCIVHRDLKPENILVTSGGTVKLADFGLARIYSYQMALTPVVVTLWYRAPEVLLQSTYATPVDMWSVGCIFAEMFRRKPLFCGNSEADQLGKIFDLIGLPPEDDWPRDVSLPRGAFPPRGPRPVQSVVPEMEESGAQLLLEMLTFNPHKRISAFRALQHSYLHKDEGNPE
Sequence of Glycogen synthase kinase-3 beta (Rattus norvegicus) (P18266 whole entry, looked up): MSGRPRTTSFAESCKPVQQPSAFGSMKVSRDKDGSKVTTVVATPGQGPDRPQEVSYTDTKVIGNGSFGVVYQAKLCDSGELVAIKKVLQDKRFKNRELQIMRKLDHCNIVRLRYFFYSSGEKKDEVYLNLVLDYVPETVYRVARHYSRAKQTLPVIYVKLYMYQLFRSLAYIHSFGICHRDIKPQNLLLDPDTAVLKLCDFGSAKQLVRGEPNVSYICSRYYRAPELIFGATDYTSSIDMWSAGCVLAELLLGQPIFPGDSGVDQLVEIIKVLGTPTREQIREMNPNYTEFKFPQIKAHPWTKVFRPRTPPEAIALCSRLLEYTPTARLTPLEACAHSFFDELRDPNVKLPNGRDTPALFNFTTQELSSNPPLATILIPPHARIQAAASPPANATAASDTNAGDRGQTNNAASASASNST
Sequence of Cyclin-dependent kinase 9 (Homo sapiens) (P50750 whole entry): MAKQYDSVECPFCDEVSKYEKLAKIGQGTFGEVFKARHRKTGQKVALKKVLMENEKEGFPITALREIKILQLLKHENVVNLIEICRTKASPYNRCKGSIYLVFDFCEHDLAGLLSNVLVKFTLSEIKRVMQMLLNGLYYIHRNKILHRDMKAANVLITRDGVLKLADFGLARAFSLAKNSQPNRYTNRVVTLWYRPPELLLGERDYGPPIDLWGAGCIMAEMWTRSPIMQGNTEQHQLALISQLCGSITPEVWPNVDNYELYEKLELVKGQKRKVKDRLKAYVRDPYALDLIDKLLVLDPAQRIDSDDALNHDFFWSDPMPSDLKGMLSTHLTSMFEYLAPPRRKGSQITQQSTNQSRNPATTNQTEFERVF

Work on `CCCC(=O)Nc1n[nH]c2cc(Cl)c(-c3ccc(C)cc3)cc12` yielded an IC50 (Cytochrome P450 1A2) of 1750 nM.

In the case of `CCCC(=O)Nc1n[nH]c2cc(-c3cccnc3)ccc12`, the IC50 [1] is reported as 5900 nM and the IC50 (Cytochrome P450 1A2) is reported as 1200 nM.

With `CCCC(=O)Nc1n[nH]c2cc(Cl)c(-c3ccc([N+](=O)[O-])cc3)cc12` the IC50 (Cytochrome P450 1A2) was 4460 nM.

Compound `CCCC(=O)Nc1n[nH]c2cc(-c3cc(F)cc(F)c3)ccc12` has an IC50 [1] of 2700 nM and an IC50 (Cytochrome P450 1A2) of 13800 nM.

`CCCC(=O)Nc1n[nH]c2cc(-c3ccc(O)cc3)ccc12` showed a solubility [2] of 0.067 mg/mL (≈ 227 µM), a remaining at 0.25 h [3] of 58% and an Activity (Albumin) of 97.3%. It also gave a permeability (Caco-2) of 15.25%, an IC50 [1] of 22000 nM and an IC50 (Cytochrome P450 1A2) of over 50000 nM. For the same compound, the remaining at 0.25 h [4] was 4%.

For `CC(C(=O)Nc1n[nH]c2cc(Cl)c(-c3ccccc3)cc12)N1CCCCC1` (centres undefined), the solubility [2] was under 0.02 mg/mL and the logD [5] was 3.53.

Compound `O=C(CN1CCOCC1)Nc1n[nH]c2cc(Cl)ccc12` has a solubility [2] of under 0.02 mg/mL and a logD [5] of 3.1.

Compound `CCCC(=O)Nc1n[nH]c2cc(Cl)c(Br)cc12` has a solubility [2] of under 0.02 mg/mL, a remaining at 0.25 h [3] of 97% and a permeability (Caco-2) of 17.25%. For the same compound, the IC50 (Cytochrome P450 1A2) was 550 nM, the remaining at 0.25 h [4] was 87% and the logD [5] was 4.4.

Work on `O=C(O)CCC(=O)Nc1n[nH]c2cc(Cl)ccc12` yielded a solubility ([2]; read-out: solubility) of 0.716 mg/mL (≈ 2670 µM), an Activity (Albumin) of under 90% and an IC50 (Cytochrome P450 1A2) of over 50000 nM. The logD [5] was under 1.

`CCCC(=O)Nc1n[nH]c2cc(Cl)c(-c3ccc(OCc4ccccc4)cc3)cc12` gave an IC50 (Cytochrome P450 1A2) of over 10000 nM.

Work on `CCCC(=O)Nc1n[nH]c2c(F)c(F)ccc12` yielded a solubility [2] of 0.054 mg/mL (≈ 226 µM), a remaining at 0.25 h [3] of 98% and a permeability (Caco-2) of 16.33%. The remaining at 0.25 h [4] was 93% and the logD [5] was 3.

In the case of `CCCC(=O)Nc1n[nH]c2cc(Cl)c(-c3ccc(O)cc3)cc12`, the solubility [2] is reported as under 0.02 mg/mL, the permeability (Caco-2) is reported as 8.02% and the IC50 [1] is reported as 80 nM. It also gave a remaining at 0.25 h [4] of 19% and a logD [5] of 3.9.

In the case of `CCCC(=O)Nc1n[nH]c2cc(Cl)c(-c3ccc(N)cc3)cc12`, the IC50 (Cytochrome P450 1A2) is reported as 980 nM.

With `CCCC(=O)Nc1n[nH]c2cc(-c3ccccc3)ccc12` the IC50 [1] was 390 nM and the IC50 (Cytochrome P450 1A2) was over 10000 nM.

Work on `O=C(Nc1n[nH]c2cc(Cl)c(-c3ccccc3)cc12)N1CCCC1` yielded a solubility [2] of under 0.02 mg/mL and a remaining at 0.25 h [4] of 79%.

Work on `O=C(NCCCn1ccnc1)Nc1n[nH]c2cc(Cl)c(-c3ccccc3)cc12` yielded a solubility [2] of under 0.02 mg/mL and a remaining at 0.25 h [4] of 85%.

Work on `CCCC(=O)Nc1n[nH]c2cc(Cl)c(-c3ccccc3)cc12` yielded a solubility [2] of under 0.02 mg/mL, an IC50 (Cytochrome P450 2C9) of over 10 µM and a remaining at 0.25 h [3] of 91%. It also gave an IC50 (Cytochrome P450 2D6) of over 10 µM, an Activity (Albumin) of 99.4% and a permeability (Caco-2) of 3.9%. The IC50 (Cytochrome P450 3A4) was over 10 µM, the IC50 [1] was 80 nM and the inhibition at 10 µM (hERG (KCNH2)) was 24%. The IC50 (Cytochrome P450 1A2) was under 400 nM, the remaining at 0.25 h [4] was 40% and the IC50 (Cytochrome P450 2C19) was over 10 µM. The logD [5] was 3.7.

In the case of `CCCC(=O)Nc1n[nH]c2cc(Cl)c(-c3ccc(F)cc3)cc12`, the IC50 [1] is reported as 130 nM and the IC50 (Cytochrome P450 1A2) is reported as 830 nM.

`CCCC(=O)Nc1n[nH]c2c(F)c(F)c(-c3ccccc3)cc12` showed a solubility [2] of 0.004 mg/mL (≈ 12.7 µM), a remaining at 0.25 h [3] of 86% and a remaining at 0.25 h [4] of 56%. It also gave a logD [5] of 2.4.

With `CCC(=O)Nc1n[nH]c2cc(Cl)ccc12` the solubility ([2]; read-out: solubility) was 0.168 mg/mL (≈ 751 µM), the Activity (Albumin) was 92.8% and the logD [5] was 2.2.

Compound `CCCC(=O)Nc1n[nH]c2cc(-c3ccc(O)cc3)c(Br)cc12` has a solubility [2] of under 0.02 mg/mL, an IC50 (Cytochrome P450 2C9) of over 10 µM and a remaining at 0.25 h [3] of 91%. It also gave an IC50 (Cytochrome P450 2D6) of over 10 µM, an Activity (Albumin) of 99.3% and an IC50 (Cytochrome P450 3A4) of over 10 µM. It also gave an IC50 [1] of 70 nM, an inhibition at 10 µM (hERG (KCNH2)) of 7% and an IC50 (Cytochrome P450 1A2) of over 10000 nM. It also gave a remaining at 0.25 h [4] of 10%, an IC50 (Cytochrome P450 2C19) of over 10 µM and a logD [5] of 4.4.

`O=C(CN1CCOCC1)Nc1n[nH]c2cc(Cl)c(-c3ccccc3)cc12` gave a solubility [2] of 0.028 mg/mL (≈ 75.5 µM) and a logD [5] of 3.49.

Work on `CCCC(=O)Nc1n[nH]c2cc(-c3ccsc3)ccc12` yielded an IC50 (Cytochrome P450 1A2) of 1900 nM.

In the case of `CN1CCN(CCCNC(=O)Nc2n[nH]c3cc(Cl)c(-c4ccccc4)cc23)CC1`, the solubility [2] is reported as over 0.208 mg/mL and the remaining at 0.25 h [4] is reported as 100%.

Compound `CCCC(=O)Nc1n[nH]c2cc(Cl)c(-c3ccoc3)cc12` has a solubility [2] of under 0.02 mg/mL, a remaining at 0.25 h [3] of 45% and a permeability (Caco-2) of 12.3%. The IC50 [1] was 30 nM, the IC50 (Cytochrome P450 1A2) was under 400 nM and the remaining at 0.25 h [4] was 4%. For the same compound, the logD [5] was 4.1.

In the case of `O=C(Nc1ccccc1)Nc1n[nH]c2cc(Cl)c(-c3ccccc3)cc12`, the solubility [2] is reported as under 0.02 mg/mL, the IC50 [6] is reported as over 10 µM and the inhibition [7] is reported as 81%. It also gave an inhibition [8] of under 50%, an IC50 [9] of 270 nM and an inhibition [10] of under 50%. It also gave a remaining at 0.25 h [4] of 92% and an inhibition [11] of under 50%.
